Data as given in publication PMC11635510 (ACS Omega, 2024).
Entries after “also recorded” stand apart in the source; their conditions may differ.

Key:
AChE [1] = molecular target: T1, AChE (Homo sapiens, UniProt P22303); test: biochemical
BChE [2] = molecular target: T2, BChE (Homo sapiens, UniProt P06276); test: biochemical; type: biochemical; settings: for fold better BChE inhibitory activity in comparison with positive control: vs donepezil (positive control)
BChE [3] = molecular target: T2, BChE; test: Enzyme kinetic study; type: biochemical
Method in brief: (§1)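 Inhibition type and Km taken from Lineweaver–Burk double-reciprocal plots. Ki derived from secondary plots of line slope versus inhibitor concentration and of 1/Vmax versus inhibitor concentration. Cholinesterase activity was measured by a modified Ellman method.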

[4] = Toxicity assay on SH-SY5Y; type: cell-based; settings: human, SH-SY5Y neuroblastoma cells
Method in brief: (§2)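 SH-SY5Y cells were cultured in DMEM/F12 with 15% fetal bovine serum, 100 units/mL penicillin and 100 μg/mL streptomycin. Viability was read by MTT after 72 h exposure to test compound. Results are mean ± SEM of five independent experiments, each in triplicate; p < 0.05 was taken as significant.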

[5] = test system: SH-SY5Y neuroblastoma cell line; test: Toxicity assay on SH-SY5Y; type: cell-based; settings: concentrations below 50 μM; 72 h; MTT
Method in brief: as §2

GSK-3β mRNA = GSK-3β mRNA level by quantitative PCR in SH-SY5Y; type: cell-based
GSK-3α mRNA = GSK-3α mRNA level by quantitative PCR in SH-SY5Y; type: cell-based; settings: 25 μM
Method in brief: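 Cells were exposed to test compound at 25 μM. Total RNA was extracted with RNX-plus reagent following the manufacturer's protocol, and transcript levels were then quantified by real-time PCR.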

AChE [6] = molecular target: T1, AChE; test: Enzyme kinetic study; type: biochemical
Method in brief: as §1

T1 sequence (P22303 32-614): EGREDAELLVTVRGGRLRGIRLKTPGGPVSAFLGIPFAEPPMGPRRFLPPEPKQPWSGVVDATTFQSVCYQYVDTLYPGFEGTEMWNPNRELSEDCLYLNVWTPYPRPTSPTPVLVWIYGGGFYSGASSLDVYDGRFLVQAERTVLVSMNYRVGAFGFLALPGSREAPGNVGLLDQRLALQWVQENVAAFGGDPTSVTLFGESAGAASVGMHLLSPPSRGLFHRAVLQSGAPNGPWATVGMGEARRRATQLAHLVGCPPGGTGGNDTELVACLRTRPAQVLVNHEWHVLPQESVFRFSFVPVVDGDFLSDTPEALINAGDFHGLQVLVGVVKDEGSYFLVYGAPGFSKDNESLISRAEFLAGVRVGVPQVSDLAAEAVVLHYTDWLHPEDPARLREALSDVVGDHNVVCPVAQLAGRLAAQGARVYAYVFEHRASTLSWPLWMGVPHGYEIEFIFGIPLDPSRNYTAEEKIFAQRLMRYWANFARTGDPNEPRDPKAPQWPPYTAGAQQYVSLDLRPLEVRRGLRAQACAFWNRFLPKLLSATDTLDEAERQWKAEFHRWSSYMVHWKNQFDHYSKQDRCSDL
T2 sequence (P06276 29-602, species assumed): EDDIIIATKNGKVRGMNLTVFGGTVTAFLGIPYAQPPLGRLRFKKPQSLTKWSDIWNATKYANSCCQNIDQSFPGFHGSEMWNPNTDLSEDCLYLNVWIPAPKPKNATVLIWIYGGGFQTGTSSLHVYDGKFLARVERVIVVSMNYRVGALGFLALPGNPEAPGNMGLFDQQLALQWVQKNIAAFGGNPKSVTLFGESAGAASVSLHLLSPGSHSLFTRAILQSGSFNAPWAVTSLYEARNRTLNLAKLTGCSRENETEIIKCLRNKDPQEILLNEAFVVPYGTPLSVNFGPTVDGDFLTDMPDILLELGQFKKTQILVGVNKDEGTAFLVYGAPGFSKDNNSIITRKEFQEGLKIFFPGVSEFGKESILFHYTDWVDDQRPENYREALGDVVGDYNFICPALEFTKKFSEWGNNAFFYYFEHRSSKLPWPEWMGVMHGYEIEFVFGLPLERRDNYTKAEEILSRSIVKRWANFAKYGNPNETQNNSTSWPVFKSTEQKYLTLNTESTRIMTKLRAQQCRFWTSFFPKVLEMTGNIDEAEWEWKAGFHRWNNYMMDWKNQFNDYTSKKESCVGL

O=C(NCc1ccc[n+](Cc2ccccc2)c1)c1ccc(CN2C(=O)c3ccccc3C2=O)cc1.[Br-] [Compound 7a]
IC50 (AChE [1]): 9.71 ± 0.83 µM | IC50 (BChE [2]): 0.32 ± 0.06 µM | fold better BChE inhibitory activity in comparison with positive control (BChE [2]): around 33 fold

O=C(NCc1ccc[n+](Cc2ccccc2F)c1)c1ccc(CN2C(=O)c3ccccc3C2=O)cc1 [Compound 7b]
IC50 (AChE [1]): 1.19 ± 0.45 µM | IC50 (BChE [2]): 0.31 ± 0.02 µM

O=C(NCc1ccc[n+](Cc2cccc(F)c2)c1)c1ccc(CN2C(=O)c3ccccc3C2=O)cc1.[Cl-] [Compound 7c]
IC50 (AChE [1]): 3.98 ± 0.21 µM | IC50 (BChE [2]): 0.08 ± 0.01 µM | fold better BChE inhibitory activity in comparison with positive control (BChE [2]): 132 fold | Ki (BChE [3]): 0.13 µM | inhibition mode (BChE [3]; Lineweaver-Burk plot, BChE): mixed-type inhibition mode; also recorded: mixed inhibitor | viability at 72 h, 50 µM [4]: ~80% | toxicity on SH-SY5Y at fewer concentrations [5]: did not exhibit any toxicity | reduction of GSK-3β mRNA level (GSK-3β mRNA; 25 μM): 25% | mRNA level of GSK-3β (GSK-3β mRNA; 25 μM, relative to control group): ~75% | effect on mRNA level of GSK-3β (in words) (GSK-3β mRNA; SH-SY5Y, compared to control group): decreased; also recorded: could reduce the mRNA level of GSK-3β | effect on the mRNA level of GSK3α (GSK-3α mRNA): no noticeable effect

O=C(NCc1ccc[n+](Cc2ccc(F)cc2)c1)c1ccc(CN2C(=O)c3ccccc3C2=O)cc1 [Compound 7d]
IC50 (AChE [1]): 11.1 ± 1.29 µM | IC50 (BChE [2]): 0.33 ± 0.01 µM

O=C(NCc1ccc[n+](Cc2cccc(Cl)c2)c1)c1ccc(CN2C(=O)c3ccccc3C2=O)cc1 [Compound 7f]
IC50 (AChE [1]): 2.66 ± 0.88 µM | IC50 (BChE [2]): 0.56 ± 0.19 µM

O=C(NCc1ccc[n+](Cc2cccc(Br)c2)c1)c1ccc(CN2C(=O)c3ccccc3C2=O)cc1 [Compound 7i]
IC50 (AChE [1]): 2.1 ± 0.49 µM | IC50 (BChE [2]): 0.15 ± 0.01 µM

O=C(NCc1ccc[n+](Cc2ccc(Br)cc2)c1)c1ccc(CN2C(=O)c3ccccc3C2=O)cc1.[Br-] [Compound 7j]
IC50 (AChE [1]): 0.26 ± 0.07 µM | Ki (AChE [6]): 0.94 µM | secondary inhibition constant (Kis) (AChE [6]; 1/Vmax vs inhibitor concentration, AChE): 4.29 µM | inhibition mode (AChE [6]; Lineweaver-Burk plot, AChE): mixed mode of inhibition; also recorded: mixed-type inhibition pattern

O=C(NCc1ccc[n+](Cc2ccc([N+](=O)[O-])cc2)c1)c1ccc(CN2C(=O)c3ccccc3C2=O)cc1 [Compound 7l]
IC50 (AChE [1]): 5.06 ± 2.4 µM | IC50 (BChE [2]): 20.4 ± 2.55 µM

CCCCC[n+]1cccc(CNC(=O)c2ccc(CN3C(=O)c4ccccc4C3=O)cc2)c1 [Compound 7p]
IC50 (AChE [1]): 6.29 ± 0.76 µM | IC50 (BChE [2]): 18.6 ± 1.21 µM

CC[n+]1cccc(CNC(=O)c2ccc(CN3C(=O)c4ccccc4C3=O)cc2)c1 [Compound 7q]
inhibition at 50 µM (AChE [1]; read-out: AChE % inhibition at 50 μM): 33.6 ± 2.9% | IC50 (BChE [2]): 0.49 ± 0.04 µM
